Legend:
Felid alphaherpesvirus 1 = experiment: Antiviral activity against Feline herpesvirus infected in cat CRFK cells assessed as inhibition of virus-induced cytopathic effect after 4 days by microscopic analysis; format: functional, organism-based; settings: Felid alphaherpesvirus 1, CRFK, 96 h
Procedure, shortened: (§1)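 Confluent monolayers (CRFK for feline herpes virus; HEL for HSV-2 G) were inoculated with 100 CCID50 of virus in the presence of compound at 200, 40, 8, … μM. Cytopathicity was scored once it was complete in untreated infected controls.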

Vaccinia virus = experiment: Antiviral activity against Vaccinia virus infected in human HEL cells assessed as inhibition of virus-induced cytopathic effect after 4 days by microscopic analysis; format: functional, organism-based; settings: Orthopoxvirus vaccinia, 96 h
Thymidine kinase [1] = molecular target: T1, Thymidine kinase (Feline herpesvirus 1, UniProt P13159); experiment: Inhibition of Feline herpesvirus thymidine kinase assessed as phosphorylation of 1 uM [methyl-3H]dThd after 30 mins by scintillation counting; set-up: species or system Felid alphaherpesvirus 1
T1 sequence (P13159 whole entry): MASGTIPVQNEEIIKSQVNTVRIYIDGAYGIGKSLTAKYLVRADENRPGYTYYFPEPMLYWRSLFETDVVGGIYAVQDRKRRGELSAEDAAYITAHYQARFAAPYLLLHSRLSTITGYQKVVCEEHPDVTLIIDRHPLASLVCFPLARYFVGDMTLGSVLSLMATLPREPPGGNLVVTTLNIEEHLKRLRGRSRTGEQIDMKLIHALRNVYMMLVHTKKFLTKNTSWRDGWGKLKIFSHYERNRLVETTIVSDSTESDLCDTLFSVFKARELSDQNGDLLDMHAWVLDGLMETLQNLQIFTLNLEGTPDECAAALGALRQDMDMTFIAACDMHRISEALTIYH

L1210 = experiment: Antiproliferation activity against mouse L1210 cells after 2 days by coulter counter; format: cell-based; settings: L1210, 48 h
Procedure, shortened: (§2)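 L1210, FM3A, CEM or HeLa cells at 300,000–500,000 cells/mL were mixed 1:1 with compound dilutions. Incubation at 37 °C lasted 2 days (L1210, FM3A) or 3 days (CEM, HeLa), after which cells were counted with a Coulter counter.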

HEL = experiment: Cytotoxicity against human HEL cells by colorimetric formazan-based MTS assay; format: cell-based
Human alphaherpesvirus 3 [2] = experiment: Antiviral activity against Varicella-zoster virus OKA expressing thymidine kinase infected in human HEL cells assessed as reduction in the virus plaque formation; format: functional, cell-based; settings: Human alphaherpesvirus 3, strain Oka vaccine
[3] = Cytotoxicity against human HEL cells assessed as alteration of normal cell morphology by microscopic analysis; format: cell-based
Procedure, shortened: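 Uninfected HEL cells were examined under the microscope. The minimum cytotoxic concentration is the lowest concentration causing a detectable alteration of normal cell morphology.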

Human alphaherpesvirus 1 [4] = experiment: Antiviral activity against Herpes simplex virus 1 KOS infected in human HEL cells assessed as inhibition of virus-induced cytopathic effect after 4 days by microscopic analysis; format: functional, organism-based; settings: Human alphaherpesvirus 1, KOS, 96 h
[5] = Inhibition of Varicella-zoster virus thymidine kinase-mediated phosphorylation of [methyl-3H]dThd at 1 uM after 30 mins by scintillation counting; set-up: species or system Human alphaherpesvirus 3
Human betaherpesvirus 5 [6] = experiment: Antiviral activity against Human cytomegalovirus AD-169 infected in human HEL cells assessed as reduction in the virus plaque formation; format: functional, organism-based; settings: Human betaherpesvirus 5, AD169, HEL
Procedure, shortened: (§3)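 HEL cells were infected with 100 PFU of HCMV (AD-169 or Davis) in the presence of compound.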

Human alphaherpesvirus 1 [7] = experiment: Antiviral activity against acyclovir-resistant TK-deficient Herpes simplex virus-1 KOS infected in human HEL cells assessed as inhibition of virus-induced cytopathic effect after 4 days by microscopic analysis; format: functional, organism-based; settings: Human alphaherpesvirus 1, KOS, 96 h
Human alphaherpesvirus 2 = experiment: Antiviral activity against Herpes simplex virus-2 G infected in human HEL cells assessed as inhibition of virus-induced cytopathic effect after 4 days by microscopic analysis; format: functional, organism-based; settings: Human alphaherpesvirus 2, strain G, 96 h; procedure, shortened: as §1
HeLa = experiment: Antiproliferation activity against human HeLa cells after 3 days by coulter counter; format: cell-based; settings: 72 h; procedure, shortened: as §2
Human alphaherpesvirus 3 [8] = experiment: Antiviral activity against thymidine kinase-deficient Varicella-zoster virus YS/R infected in human HEL cells assessed as reduction in the virus plaque formation; format: functional, organism-based; settings: Human alphaherpesvirus 3, YS/R
[9] = Cytotoxicity against cat CRFK cells by colorimetric formazan-based MTS assay; format: cell-based, Felis catus
Human alphaherpesvirus 3 [10] = experiment: Antiviral activity against Varicella-zoster virus YS expressing thymidine kinase infected in human HEL cells assessed as reduction in the virus plaque formation; format: functional, organism-based; settings: Human alphaherpesvirus 3, YS
CCRF-CEM = experiment: Antiproliferation activity against human CEM cells after 3 days by coulter counter; format: cell-based; settings: 72 h; procedure, shortened: as §2
Human betaherpesvirus 5 [11] = experiment: Antiviral activity against Human cytomegalovirus Davis infected in human HEL cells assessed as reduction in the virus plaque formation; format: functional, organism-based; settings: Human betaherpesvirus 5, Davis; procedure, shortened: as §3
FM3A = experiment: Antiproliferation activity against mouse FM3A cells after 2 days by coulter counter; format: cell-based; settings: 48 h; procedure, shortened: as §2
Thymidine kinase [12] = molecular target: T2, Thymidine kinase (Human alphaherpesvirus 1, UniProt Q9QNF7); experiment: Inhibition of Herpes simplex virus-1 thymidine kinase-mediated phosphorylation of [methyl-3H]dThd at 1 uM after 30 mins by scintillation counting
T2 sequence (Q9QNF7 whole entry): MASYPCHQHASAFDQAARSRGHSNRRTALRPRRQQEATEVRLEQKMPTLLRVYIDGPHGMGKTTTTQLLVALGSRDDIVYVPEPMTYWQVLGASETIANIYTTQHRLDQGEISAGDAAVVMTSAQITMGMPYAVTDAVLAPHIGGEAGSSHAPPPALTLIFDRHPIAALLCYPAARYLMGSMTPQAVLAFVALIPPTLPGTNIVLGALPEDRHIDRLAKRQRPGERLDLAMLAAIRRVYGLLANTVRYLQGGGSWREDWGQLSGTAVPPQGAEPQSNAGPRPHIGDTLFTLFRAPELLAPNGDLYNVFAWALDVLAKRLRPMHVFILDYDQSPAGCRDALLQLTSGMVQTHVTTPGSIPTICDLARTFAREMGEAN

Human alphaherpesvirus 3 [13] = experiment: Antiviral activity against thymidine kinase-deficient Varicella-zoster virus 07-1 infected in human HEL cells assessed as reduction in the virus plaque formation; format: functional, organism-based; settings: Human alphaherpesvirus 3, 07-1, HEL

Row | SMILES | EC50 (Felid alphaherpesvirus 1) | EC50 (Vaccinia virus) | IC50 (L1210) | CC50 (HEL) | EC50 (Human alphaherpesvirus 3 [2]) | MCC [3] | EC50 (Human alphaherpesvirus 1 [4]) | EC50 (Human betaherpesvirus 5 [6]) | EC50 (Human alphaherpesvirus 1 [7]) | EC50 (Human alphaherpesvirus 2) | IC50 (HeLa) | EC50 (Human alphaherpesvirus 3 [8]) | CC50 ([9]; crfk) | EC50 (Human alphaherpesvirus 3 [10]) | IC50 (CCRF-CEM) | EC50 (Human betaherpesvirus 5 [11]) | IC50 (FM3A) | EC50 (Human alphaherpesvirus 3 [13]) | further results
1 | O=c1[nH]c(=O)n([C@@H]2O[C@H](CO)[C@@H](O)C2(F)F)cc1I | 1.2 µM | > 100 µM | 302 µM | > 100 µM | 9.1 µM | > 50 µM | 16 µM | > 50 µM | 20 µM | 64 µM | 230 µM | > 50 µM | > 100 µM | 13 µM | 154 µM | > 50 µM | 409 µM | > 50 µM | IC50 (Thymidine kinase [1]): 38 µM; IC50 [5]: 19 µM; IC50 (Thymidine kinase [12]): 3.5 µM
2 | O=c1[nH]c(=O)n([C@@H]2O[C@H](CO)[C@@H](O)C2(F)F)cc1Br | 2.4 µM | > 100 µM | > 500 µM | > 100 µM | 11 µM | > 50 µM | 15 µM | > 50 µM | 73 µM | > 100 µM | 458 µM | > 50 µM | > 100 µM | 23 µM | > 500 µM | > 50 µM | > 500 µM | > 50 µM | IC50 (Thymidine kinase [1]): 34 µM; IC50 [5]: 26 µM; IC50 (Thymidine kinase [12]): 7.5 µM
3 | O=c1[nH]c(=O)n([C@@H]2O[C@H](CO)[C@@H](O)C2(F)F)cc1Cl | 13 µM | > 100 µM | > 500 µM | > 100 µM | ≥ 50 µM | > 50 µM | 33 µM | > 50 µM | 78 µM | ≥ 100 µM | ≥ 500 µM | > 50 µM | > 100 µM | > 50 µM | > 500 µM | > 50 µM | > 500 µM | > 50 µM | IC50 (Thymidine kinase [1]): 93 µM; IC50 [5]: 35 µM; IC50 (Thymidine kinase [12]): 22 µM
4 | Cc1cn([C@@H]2O[C@H](CO)[C@@H](O)C2(F)F)c(=O)[nH]c1=O | > 100 µM | ≥ 100 µM | > 500 µM | 100 µM | 5.8 µM | > 50 µM | 12 µM | > 50 µM | 20 µM | 39 µM | > 500 µM | > 50 µM | > 100 µM | 10 µM | > 500 µM | > 50 µM | > 500 µM | > 50 µM | IC50 (Thymidine kinase [1]): 85 µM; IC50 [5]: 21 µM; IC50 (Thymidine kinase [12]): 2.8 µM
5 | C[C@H](NP(=O)(OC[C@H]1O[C@@H](n2cc(I)c(=O)[nH]c2=O)C(F)(F)[C@@H]1O)Oc1ccccc1)C(=O)OCc1ccccc1 (stereo partly specified) | 4.4 µM | 58 µM |  |  |  | > 100 µM | 27 µM |  | ≥ 100 µM | 50 µM |  |  | ≥ 70 µM |  |  |  |  |  | 
6 | COC(=O)[C@H](C)NP(=O)(OC[C@H]1O[C@@H](n2cc(I)c(=O)[nH]c2=O)C(F)(F)[C@@H]1O)Oc1ccccc1 (stereo partly specified) | 28 µM | > 100 µM | 226 µM | 51 µM | > 50 µM | > 50 µM | > 100 µM | > 50 µM | > 100 µM | > 100 µM | 126 µM |  | > 100 µM |  | 176 µM | > 50 µM | 258 µM | > 50 µM | 
7 | C[C@H](NP(=O)(OC[C@H]1O[C@@H](n2cc(I)c(=O)[nH]c2=O)C(F)(F)[C@@H]1O)Oc1cccc2ccccc12)C(=O)OCc1ccccc1 (stereo partly specified) | > 20 µM | > 20 µM | 23 µM | 49 µM | 8.5 µM | > 50 µM | > 20 µM | > 50 µM | > 20 µM | > 20 µM | 29 µM |  | 36 µM |  | 21 µM | > 50 µM |  | 37 µM | 
8 | COC(=O)[C@H](C)NP(=O)(OC[C@H]1O[C@@H](n2cc(I)c(=O)[nH]c2=O)C(F)(F)[C@@H]1O)Oc1cccc2ccccc12 (stereo partly specified) | > 20 µM | > 100 µM | 134 µM | ≥ 100 µM | 25 µM | > 50 µM | > 100 µM | > 50 µM | > 100 µM | > 100 µM | 133 µM | > 50 µM | 92 µM | 29 µM | 60 µM | > 50 µM | 46 µM | > 50 µM | 
9 | C[C@H](NP(=O)(OC[C@H]1O[C@@H](n2cc(Br)c(=O)[nH]c2=O)C(F)(F)[C@@H]1O)Oc1ccccc1)C(=O)OCc1ccccc1 (stereo partly specified) | 11.6 µM | > 100 µM | 50 µM | ≥ 50 µM | 39 µM | > 50 µM | > 100 µM | > 50 µM | > 100 µM | > 100 µM | 148 µM |  | > 100 µM |  | 104 µM | > 50 µM | 91 µM | > 50 µM | 
10 | C[C@H](NP(=O)(OC[C@H]1O[C@@H](n2cc(Cl)c(=O)[nH]c2=O)C(F)(F)[C@@H]1O)Oc1ccccc1)C(=O)OCc1ccccc1 (stereo partly specified) | > 100 µM | > 100 µM | 175 µM | ≥ 100 µM | > 50 µM | > 50 µM | > 100 µM | > 50 µM | > 100 µM | > 100 µM | 200 µM |  | > 100 µM |  | 196 µM | > 50 µM | 226 µM | > 50 µM | 
11 | Nc1nc2c(ncn2COCCO)c(=O)[nH]1 [ACYCLOVIR] | 1 µM | > 250 µM |  | > 400 µM |  | > 250 µM |  |  |  |  |  |  |  |  |  |  |  |  | CC50 ([9]; CRFK cells): > 100 µM
12 | O=c1[nH]c(=O)n([C@H]2C[C@H](O)[C@@H](CO)O2)cc1/C=C/Br [BRIVUDINE] | 30 µM | 10 µM |  | 512 µM | 0.03 µM | ≥ 250 µM |  |  |  |  |  | > 150 µM | > 100 µM |  |  |  |  | ≥ 60 µM | 
13 | Nc1ccn(C[C@@H](CO)OCP(=O)(O)O)c(=O)n1 [CIDOFOVIR] | 1.3 µM | 10 µM |  |  |  | > 250 µM |  |  |  |  |  |  |  |  |  |  |  |  | CC50 ([9]; CRFK cells): > 100 µM
14 | Nc1nc2c(ncn2COC(CO)CO)c(=O)[nH]1 [GANCICLOVIR] |  | > 100 µM |  |  |  | > 100 µM |  |  |  |  |  |  |  |  |  |  |  |  | 

Reference: ChEMBL document CHEMBL1806488, “Design, synthesis and biological evaluation of 2'-deoxy-2',2'-difluoro-5-halouridine phosphoramidate ProTides” (Bioorg Med Chem, 2011)
